From ChEMBL document CHEMBL4689842, “EUbOPEN Chemogenomics Library wave 1” (2021)
Values joined by “and” are separate entries in the source; they are usually repeats but may differ in a detail not shown here. Equal values may be shown once.

Assays:
Format in all cases: toxicity, cell-based
[1] = system: Fibroblast; assay: Multiplex assay against human fibroblast
Summary of the method: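 Four dyes were applied at seeding to live cells: Hoechst33342, BioTracker Green Microtubule Cytoskeleton Dye, MitoTracker Red and Annexin V Alexa Fluor 680. Imaging after compound addition used a CQ1 microscope at 37°C and 5% CO2. CellPathfinder machine-learning gating then sorted cells into Hoechst high-intensity objects or normal cells, normal cells into healthy, pyknosed or fragmented nuclei, and pyknosed cells into mitotic or apoptotic, with tubulin, mitochondrial-mass and membrane-permeability phenotypes given as per cents of healthy-nucleus cells.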

[2] = system: U2OS; assay: Incucyte cell viability with U2OS; conditions: human, 10 µM, compound concentration 10 uM; also: filed as whole numbers so only -1 and 0 and 1 occur
[3] = system: HEK-293T; assay: Incucyte cell viability with HEK293T; conditions: human, 10 µM, compound concentration 10 uM; also: filed as whole numbers so only -1 and 0 and 1 occur
[4] = 12 h, 1 µM, compound concentration 1 uM, replicate 1
[5] = 12 h, 1 µM, compound concentration 1 uM, replicate 2
[6] = 12 h, 10 µM, compound concentration 10 uM, replicate 1
[7] = 12 h, 10 µM, compound concentration 10 uM, replicate 2
[8] = 24 h, 1 µM, compound concentration 1 uM, replicate 1
[9] = 24 h, 1 µM, compound concentration 1 uM, replicate 2
[10] = 24 h, 10 µM, compound concentration 10 uM, replicate 1
[11] = 24 h, 10 µM, compound concentration 10 uM, replicate 2
[12] = 48 h, 10 µM, compound concentration 10 uM, replicate 1
[13] = 48 h, 10 µM, compound concentration 10 uM, replicate 2
[14] = 0 h, replicate number 1, timepoint 0 hours
[15] = 12 h, replicate number 1, timepoint 12 hours
[16] = 18 h, replicate number 1, timepoint 18 hours
[17] = 24 h, replicate number 1, timepoint 24 hours

SMILES: CC(C)Oc1ccc(C(=O)N[C@H](CNC(=O)CN(C)C)Cc2ccc(-c3cn4cccc([C@H](C)O)c4n3)cc2)cc1Cl [GSK-923295A]
- Population Apoptotic (%) [1, 4]: 71%
- Population Fragmented Nuclei (%) [1, 4]: 32%
- Population Healthy Nuclei (%) [1, 4]: 48%
- Population Hoechst High Intensity Objects (%) [1, 4]: 12%
- Population Membrane Permeable-Phenotype (%) [1, 4]: 9%
- Population Mitochondria Different-Phenotype (%) [1, 4]: 5%
- Population Mitotic Cells (%) [1, 4]: 28%
- Population Normal (%) [1, 4]: 87%
- Population Pyknosed Nuclei (%) [1, 4]: 18%
- Population Tubulin-Different-Phenotype (%) [1, 4]: 20%
- Total Cell Count [1, 4]: 256
- Population Apoptotic (%) [1, 5]: 100%
- Population Fragmented Nuclei (%) [1, 5]: 49%
- Population Healthy Nuclei (%) [1, 5]: 43%
- Population Hoechst High Intensity Objects (%) [1, 5]: 31%
- Population Mitochondria Different-Phenotype (%) [1, 5]: 31%
- Population Mitotic Cells (%) [1, 5]: 0%
- Population Normal (%) [1, 5]: 68%
- Population Pyknosed Nuclei (%) [1, 5]: 7%
- Population Tubulin-Different-Phenotype (%) [1, 5]: 40%
- Total Cell Count [1, 5]: 74
- Population Apoptotic (%) [1, 6]: 53% and 65%
- Population Fragmented Nuclei (%) [1, 6]: 34% and 27%
- Population Healthy Nuclei (%) [1, 6]: 34% and 50%
- Population Hoechst High Intensity Objects (%) [1, 6]: 30% and 28%
- Population Mitochondria Different-Phenotype (%) [1, 6]: 11% and 7%
- Population Mitotic Cells (%) [1, 6]: 46% and 34%
- Population Normal (%) [1, 6]: 69% and 71%
- Population Pyknosed Nuclei (%) [1, 6]: 30% and 21%
- Population Tubulin-Different-Phenotype (%) [1, 6]: 82% and 59%
- Population Apoptotic (%) [1, 7]: 75% and 30%
- Population Healthy Nuclei (%) [1, 7]: 28% and 73%
- Population Membrane Permeable-Phenotype (%) [1, 7]: 42% and 30%
- Population Mitotic Cells (%) [1, 7]: 25% and 69%
- Population Normal (%) [1, 7]: 65% and 97%
- Population Pyknosed Nuclei (%) [1, 7]: 16% and 17%
- Population Tubulin-Different-Phenotype (%) [1, 7]: 92% and 100%
- Total Cell Count [1, 7]: 75 and 76
- Population Apoptotic (%) [1, 8]: 65%
- Population Fragmented Nuclei (%) [1, 8]: 27%
- Population Healthy Nuclei (%) [1, 8]: 58%
- Population Hoechst High Intensity Objects (%) [1, 8]: 18%
- Population Membrane Permeable-Phenotype (%) [1, 8]: 6%
- Population Mitochondria Different-Phenotype (%) [1, 8]: 7%
- Population Mitotic Cells (%) [1, 8]: 34%
- Population Normal (%) [1, 8]: 81%
- Population Pyknosed Nuclei (%) [1, 8]: 14%
- Population Tubulin-Different-Phenotype (%) [1, 8]: 10%
- Total Cell Count [1, 8]: 266
- Population Apoptotic (%) [1, 9]: 100%
- Population Fragmented Nuclei (%) [1, 9]: 58%
- Population Healthy Nuclei (%) [1, 9]: 34%
- Population Hoechst High Intensity Objects (%) [1, 9]: 26%
- Population Membrane Permeable-Phenotype (%) [1, 9]: 10%
- Population Mitochondria Different-Phenotype (%) [1, 9]: 15%
- Population Mitotic Cells (%) [1, 9]: 0%
- Population Normal (%) [1, 9]: 73%
- Population Pyknosed Nuclei (%) [1, 9]: 6%
- Population Tubulin-Different-Phenotype (%) [1, 9]: 25%
- Total Cell Count [1, 9]: 79
- Population Apoptotic (%) [1, 10]: 64% and 60%
- Population Fragmented Nuclei (%) [1, 10]: 34% and 27%
- Population Healthy Nuclei (%) [1, 10]: 44% and 54%
- Population Hoechst High Intensity Objects (%) [1, 10]: 34% and 39%
- Population Membrane Permeable-Phenotype (%) [1, 10]: 26% and 10%
- Population Mitochondria Different-Phenotype (%) [1, 10]: 26% and 11%
- Population Mitotic Cells (%) [1, 10]: 35% and 39%
- Population Normal (%) [1, 10]: 65% and 60%
- Population Pyknosed Nuclei (%) [1, 10]: 20% and 17%
- Population Tubulin-Different-Phenotype (%) [1, 10]: 76% and 61%
- Population Apoptotic (%) [1, 11]: 75% and 35%
- Population Healthy Nuclei (%) [1, 11]: 35% and 64%
- Population Mitochondria Different-Phenotype (%) [1, 11]: 96%
- Population Mitotic Cells (%) [1, 11]: 25% and 65%
- Population Normal (%) [1, 11]: 50% and 97%
- Population Pyknosed Nuclei (%) [1, 11]: 9% and 24%
- Population Tubulin-Different-Phenotype (%) [1, 11]: 73% and 100%
- Total Cell Count [1, 11]: 83 and 72
- Population Apoptotic (%) [1, 12]: 71%
- Population Fragmented Nuclei (%) [1, 12]: 35%
- Population Healthy Nuclei (%) [1, 12]: 50%
- Population Hoechst High Intensity Objects (%) [1, 12]: 46%
- Population Membrane Permeable-Phenotype (%) [1, 12]: 11%
- Population Mitochondria Different-Phenotype (%) [1, 12]: 7%
- Population Mitotic Cells (%) [1, 12]: 28%
- Population Normal (%) [1, 12]: 53%
- Population Pyknosed Nuclei (%) [1, 12]: 13%
- Population Tubulin-Different-Phenotype (%) [1, 12]: 65%
- Total Cell Count [1, 12]: 96
- Population Apoptotic (%) [1, 13]: 57%
- Population Fragmented Nuclei (%) [1, 13]: 32%
- Population Healthy Nuclei (%) [1, 13]: 55%
- Population Hoechst High Intensity Objects (%) [1, 13]: 35%
- Population Membrane Permeable-Phenotype (%) [1, 13]: 9%
- Population Mitochondria Different-Phenotype (%) [1, 13]: 6%
- Population Mitotic Cells (%) [1, 13]: 42%
- Population Normal (%) [1, 13]: 64%
- Population Pyknosed Nuclei (%) [1, 13]: 11%
- Population Tubulin-Different-Phenotype (%) [1, 13]: 71%
- Total Cell Count [1, 13]: 281
- Growth Rate [2, 14]: 0
- Growth Rate ([2]; 6 h, replicate number 1, timepoint 6 hours): 0
- Growth Rate [2, 15]: 0
- Growth Rate [2, 16]: 0
- Growth Rate [2, 17]: 0
- Growth Rate [3, 14]: 0
- Growth Rate ([3]; 6 h, replicate number 2, timepoint 6 hours): 0
- Growth Rate [3, 15]: 0
- Growth Rate [3, 16]: 0
- Growth Rate [3, 17]: 0
